Results on 19 compounds are retold here after ChEMBL document CHEMBL1772997 (J Med Chem, 2011).

One may read the EC50 as the concentration that produces a half-maximal response. Broadly, the Ki is a measure of affinity in units of concentration, obtained from inhibition or displacement. Higher therefore signals a looser hold on the target. Usually Emax stands for the greatest response seen or fitted, relative to the assay's reference.

The source made the active and inactive calls. The calls are words filed in the database; no cut-off is given here. Where only a bound is given, the exact number is not on record here.

One assay deals with T1, Melatonin receptor type 1B (Homo sapiens, UniProt P49286).
T1 sequence (P49286 whole entry): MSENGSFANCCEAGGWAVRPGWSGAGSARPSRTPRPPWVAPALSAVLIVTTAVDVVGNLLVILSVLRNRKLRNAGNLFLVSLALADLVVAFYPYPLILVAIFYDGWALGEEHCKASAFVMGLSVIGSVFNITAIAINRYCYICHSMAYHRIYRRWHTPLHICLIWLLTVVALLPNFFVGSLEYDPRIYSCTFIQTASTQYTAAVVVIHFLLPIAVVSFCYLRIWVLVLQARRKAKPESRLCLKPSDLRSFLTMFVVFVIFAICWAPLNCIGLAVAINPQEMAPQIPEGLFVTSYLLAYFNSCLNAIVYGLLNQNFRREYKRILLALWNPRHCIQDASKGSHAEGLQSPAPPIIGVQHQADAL
Briefly: Agonist activity at human MT2 receptor expressed in CHO cells assessed as inhibition of forskolin-induced cAMP accumulation after 30 mins by EnVision Multilabel Plate Readers. The format is functional, cell-based. On the technique in general: cAMP levels reflect the balance of adenylyl cyclase and phosphodiesterase activity.
Consider `CC(=O)NCCC1=C(CC2CCCCC2)Cc2ccc3c(c21)CCO3`, for which the EC50 was 1.32 nM.

Another assay relates to Mus musculus. Briefly: Chronobiotic activity in ICR mouse assessed as reentrainment for 8 hrs advance of dark phase at 30 mg/kg, ip administered 1 hr before dark period once daily for 3 days by running-wheel activity assay. The format is functional, organism-based. Set-up: dose 30 mg/kg. The method in brief:
(§1)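 Male ICR mice (6 weeks old), housed individually with running wheels under 12/12 light/dark, habituated at least 2 weeks; dark phase then advanced 8 h and kept 14 days. Dosed ip once daily 1 h before dark from shift day, suspended in 0.5% methylcellulose saline, 10 mL/kg. Days to reentrainment: onset advanced >7 h for ≥3 consecutive days, else scored 14 days.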
Regarding `CC(=O)NCCC1=C(CC2CCCCC2)Cc2ccc3c(c21)CCO3`, the outcome was Active.

For another assay, the target named is T2, Melatonin receptor type 1A (Homo sapiens, UniProt P48039). Briefly: Agonist activity at human MT1 receptor expressed in CHO cells assessed as inhibition of forskolin-induced cAMP accumulation after 30 mins by EnVision Multilabel Plate Readers. The format is functional, cell-based.
T2 sequence (P48039 whole entry): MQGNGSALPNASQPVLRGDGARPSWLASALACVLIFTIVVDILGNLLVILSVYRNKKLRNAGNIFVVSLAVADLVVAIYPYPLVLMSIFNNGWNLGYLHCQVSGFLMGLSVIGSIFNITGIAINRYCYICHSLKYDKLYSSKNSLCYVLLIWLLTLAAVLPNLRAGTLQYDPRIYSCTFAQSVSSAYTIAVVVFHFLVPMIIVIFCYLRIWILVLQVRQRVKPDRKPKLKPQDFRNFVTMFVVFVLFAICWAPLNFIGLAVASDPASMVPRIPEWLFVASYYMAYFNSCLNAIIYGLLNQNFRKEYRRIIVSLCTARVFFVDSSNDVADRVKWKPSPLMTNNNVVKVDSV
For `CC(=O)NCCC1=C(c2cccc(C(C)C)c2)Cc2ccc3c(c21)CCO3`, the EC50 is 3.02 nM.
Still for that read-out and setting: the same measure for `CC(=O)NCCC1=C(CC2CCCCC2)Cc2ccc3c(c21)CCO3`: 4.47 nM.
The same measure, in the same setting: the same measure for `CC(=O)NCCC1=C(Cc2ccccc2)Cc2ccc3c(c21)CCO3`: 0.513 nM.

For the next assay, the target named is T3, Melatonin receptor type 1B (Homo sapiens) (UniProt P49286).
T3 sequence (whole entry): T1 sequence (P49286 whole entry)
Briefly: Ratio of compound Ki to melatonin Ki for human MT2 receptor expressed on CHO cells by radioligand displacement assay. The format is cell-based. The method in brief:
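Membranes from CHO cells stably expressing human MT1 or MT2, in 50 mM Tris-HCl pH 7.7. Incubated with 2-[¹²⁵I]iodomelatonin, 40 pM for MT1 or 80 pM for MT2, 150 min at 25 °C. […] IC50 by three-parameter fit, Ki by Cheng–Prusoff using Kd 33.9 pM for MT1 and 72.6 pM for MT2.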
A general note: Loss of bound radioactivity is the signal in a displacement assay; it reports binding, not function.
Regarding `CC(=O)NCCC1=CCc2ccc3c(c21)CCO3`, the Ratio Ki came out at 10.
As for `CC(=O)NCCC1=C(c2cccc(C(C)C)c2)Cc2ccc3c(c21)CCO3`, the Ratio Ki is 19.
Same read-out and setting: with `CC(=O)NCCC1=C(CC2CCCCC2)Cc2ccc3c(c21)CCO3` the figure was 18.

A further assay deals with T1, Melatonin receptor type 1B. Briefly: Displacement of [125I]-2-iodomelatonin from human MT2 receptor expressed on CHO cells microscintillation counting. The format is cell-based.
`CC(=O)NCCC1=C(c2csc3ccccc23)Cc2ccc3c(c21)CCO3`: the affinity, expressed as Ki, was 0.006 nM.
On the same count and under the same terms, the same measure for `CC(=O)NCCC1=C(C(C)C)Cc2ccc3c(c21)CCO3`: 0.018 nM.
On the same count and under the same terms, with `CCNC(=O)NCCC1=C(C(C)C)Cc2ccc3c(c21)CCO3` the figure was 0.084 nM; with `CC(=O)NCCC1=C(c2ccoc2)Cc2ccc3c(c21)CCO3`, 0.0096 nM.
The same measure, in the same setting: the same measure for `CC(=O)NCCC1=CCc2ccc3c(c21)CCO3`: 0.022 nM; for `CC(=O)NCCC1=C(Br)Cc2ccc3c(c21)CCO3`: 0.014 nM; for `CC(=O)NCCC1=C(c2ccccc2OC(C)C)Cc2ccc3c(c21)CCO3`: 0.34 nM.
`COc1cccc(C2=C(CCNC(C)=O)c3c(ccc4c3CCO4)C2)c1` gave a Ki of 0.009 nM.
Same read-out and setting: with `CC(=O)NCCC1=C(c2cccc(C(C)C)c2)Cc2ccc3c(c21)CCO3` the figure was 0.011 nM; with `CC(=O)NCCC1=C(CC2CCCCC2)Cc2ccc3c(c21)CCO3`, 0.012 nM.
Same read-out and setting: the same measure for `CC(C)C1=C(CCNC(=O)C(F)(F)F)c2c(ccc3c2CCO3)C1`: 0.01 nM; for `CC(=O)NCCC1=C(Cc2ccccc2)Cc2ccc3c(c21)CCO3`: 0.0085 nM.
On the same count and under the same terms, the same measure for `CC(=O)NCCC1=C(Cc2ccsc2)Cc2ccc3c(c21)CCO3`: 0.0067 nM; for `CC(=O)NCCC1=C(c2ccc(C(C)(C)C)cc2)Cc2ccc3c(c21)CCO3`: 0.77 nM.
As for `CC(C)C1=C(CCNC(=O)C2CC2)c2c(ccc3c2CCO3)C1`, the inhibitory constant (Ki) came out at 0.035 nM.
Same read-out and setting: the same measure for `CCC(=O)NCCC1=C(C(C)C)Cc2ccc3c(c21)CCO3`: 0.011 nM.
On the same count and under the same terms, the same measure for `COc1ccc(C2=C(CCNC(C)=O)c3c(ccc4c3CCO4)C2)cc1`: 0.037 nM; for `CC(=O)NCCC1=C(c2cccnc2)Cc2ccc3c(c21)CCO3`: 0.034 nM; for `COc1ccccc1C1=C(CCNC(C)=O)c2c(ccc3c2CCO3)C1`: 0.02 nM.

For the next assay, the species on record is Homo sapiens. Briefly: Selectivity ratio, ratio of Ki for human MT1 receptor over Ki for human MT2 receptor.
In the case of `CC(=O)NCCC1=C(c2csc3ccccc23)Cc2ccc3c(c21)CCO3`, the Ratio Ki was determined as 220.
Take `CC(=O)NCCC1=C(C(C)C)Cc2ccc3c(c21)CCO3`: the Ratio Ki was 1.3.
Same read-out and setting: the same measure for `CCNC(=O)NCCC1=C(C(C)C)Cc2ccc3c(c21)CCO3`: 13.
As for `CC(=O)NCCC1=C(c2ccoc2)Cc2ccc3c(c21)CCO3`, the Ratio Ki turned out to be 0.68.
`CC(=O)NCCC1=CCc2ccc3c(c21)CCO3`: the Ratio Ki is 2.1.
Same read-out and setting: with `CC(=O)NCCC1=C(Br)Cc2ccc3c(c21)CCO3` the figure was 0.61; with `CC(=O)NCCC1=C(c2ccccc2OC(C)C)Cc2ccc3c(c21)CCO3`, over 292; with `COc1cccc(C2=C(CCNC(C)=O)c3c(ccc4c3CCO4)C2)c1`, 6.3.
On the same count and under the same terms, with `CC(=O)NCCC1=C(c2cccc(C(C)C)c2)Cc2ccc3c(c21)CCO3` the figure was 1200; with `CC(=O)NCCC1=C(CC2CCCCC2)Cc2ccc3c(c21)CCO3`, 799.
Still for that read-out and setting: with `CC(C)C1=C(CCNC(=O)C(F)(F)F)c2c(ccc3c2CCO3)C1` the figure was 3.1.
On to `CC(=O)NCCC1=C(Cc2ccccc2)Cc2ccc3c(c21)CCO3`, for which the Ratio Ki came out at 316.
The same measure, in the same setting: with `CC(=O)NCCC1=C(Cc2ccsc2)Cc2ccc3c(c21)CCO3` the figure was 132; with `CC(=O)NCCC1=C(c2ccc(C(C)(C)C)cc2)Cc2ccc3c(c21)CCO3`, 1.8; with `CC(C)C1=C(CCNC(=O)C2CC2)c2c(ccc3c2CCO3)C1`, 3.2.
Same read-out and setting: with `CCC(=O)NCCC1=C(C(C)C)Cc2ccc3c(c21)CCO3` the figure was 1.3; with `COc1ccc(C2=C(CCNC(C)=O)c3c(ccc4c3CCO4)C2)cc1`, 81; with `CC(=O)NCCC1=C(c2cccnc2)Cc2ccc3c(c21)CCO3`, 2.1.
The same measure, in the same setting: the same measure for `COc1ccccc1C1=C(CCNC(C)=O)c2c(ccc3c2CCO3)C1`: 53.

For a further assay, the system named is Mus musculus. Briefly: Chronobiotic activity in ICR mouse assessed as reentrainment for 8 hrs advance of dark phase at 3 mg/kg, ip administered 1 hr before dark period once daily for 3 days by running-wheel activity assay. The format is functional, organism-based. Set-up: dose 3 mg/kg. The method in brief:
as §1
As to `CC(=O)NCCC1=C(CC2CCCCC2)Cc2ccc3c(c21)CCO3`, the result was Active.

A further assay deals with T3, Melatonin receptor type 1B (Homo sapiens). Briefly: Agonist activity at human MT2 receptor expressed in CHO cells assessed as inhibition of forskolin-induced cAMP accumulation after 30 mins by EnVision Multilabel Plate Readers relative to control. The format is functional, cell-based. An outline of the steps: (§2)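 Stable CHO line expressing human MT2, suspended in modified HBSS with 5 mM HEPES pH 7.4, 0.1% BSA, 100 μM IBMX and 100 μM Ro20-1724; 6 × 10⁴ cells/well. Compound added, then forskolin (final 2 μM), 30 min at room temperature; AlphaScreen cAMP read after 12 h in dark.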
In the case of `CC(=O)NCCC1=C(CC2CCCCC2)Cc2ccc3c(c21)CCO3`, the Emax worked out at 99%.
Same read-out and setting: the same measure for `CC(=O)NCCC1=C(Cc2ccccc2)Cc2ccc3c(c21)CCO3`: 61.7%.

For the next assay the target is unchanged. Briefly: Partial agonist activity at human MT2 receptor expressed in CHO cells assessed as inhibition of forskolin-induced cAMP accumulation after 30 mins by EnVision Multilabel Plate Readers relative to control. The format is functional, cell-based. An outline of the steps: as §2
Consider `CC(=O)NCCC1=C(c2cccc(C(C)C)c2)Cc2ccc3c(c21)CCO3`, for which the Emax was 72.8%.

A further assay concerns the target T2, Melatonin receptor type 1A. Briefly: Displacement of [125I]-2-iodomelatonin from human MT1 receptor expressed on CHO cells by microscintillation counting. The format is cell-based.
On to `CC(=O)NCCC1=C(c2csc3ccccc23)Cc2ccc3c(c21)CCO3`, for which the inhibitory constant (Ki) is 1.3 nM.
As to `CC(=O)NCCC1=C(C(C)C)Cc2ccc3c(c21)CCO3`, affinity was put at a Ki of 0.024 nM.
Same read-out and setting: with `CCNC(=O)NCCC1=C(C(C)C)Cc2ccc3c(c21)CCO3` the figure was 1.1 nM; with `CC(=O)NCCC1=C(c2ccoc2)Cc2ccc3c(c21)CCO3`, 0.0065 nM.
Same read-out and setting: with `CC(=O)NCCC1=CCc2ccc3c(c21)CCO3` the figure was 0.045 nM; with `CC(=O)NCCC1=C(Br)Cc2ccc3c(c21)CCO3`, 0.0087 nM; with `CC(=O)NCCC1=C(c2ccccc2OC(C)C)Cc2ccc3c(c21)CCO3`, over 100 nM.
On the same count and under the same terms, the same measure for `COc1cccc(C2=C(CCNC(C)=O)c3c(ccc4c3CCO4)C2)c1`: 0.057 nM.
On to `CC(=O)NCCC1=C(c2cccc(C(C)C)c2)Cc2ccc3c(c21)CCO3`, for which the Ki came out at 13 nM.
On the same count and under the same terms, the same measure for `CC(=O)NCCC1=C(CC2CCCCC2)Cc2ccc3c(c21)CCO3`: 9.2 nM; for `CC(C)C1=C(CCNC(=O)C(F)(F)F)c2c(ccc3c2CCO3)C1`: 0.032 nM.
Same read-out and setting: the same measure for `CC(=O)NCCC1=C(Cc2ccccc2)Cc2ccc3c(c21)CCO3`: 2.7 nM.
On to `CC(=O)NCCC1=C(Cc2ccsc2)Cc2ccc3c(c21)CCO3`, for which the Ki is 0.88 nM.
Still for that read-out and setting: with `CC(=O)NCCC1=C(c2ccc(C(C)(C)C)cc2)Cc2ccc3c(c21)CCO3` the figure was 1.4 nM.
The same measure, in the same setting: with `CC(C)C1=C(CCNC(=O)C2CC2)c2c(ccc3c2CCO3)C1` the figure was 0.11 nM; with `CCC(=O)NCCC1=C(C(C)C)Cc2ccc3c(c21)CCO3`, 0.013 nM; with `COc1ccc(C2=C(CCNC(C)=O)c3c(ccc4c3CCO4)C2)cc1`, 3 nM.
On the same count and under the same terms, the same measure for `CC(=O)NCCC1=C(c2cccnc2)Cc2ccc3c(c21)CCO3`: 0.069 nM; for `COc1ccccc1C1=C(CCNC(C)=O)c2c(ccc3c2CCO3)C1`: 1.1 nM.
